Several values for one entry are separate records, joined by “and”; a condition that tells them apart may be missing. Identical values can stand only once.
System: Fibroblast
Assay: Multiplex assay against human fibroblast
Format: toxicity, cell-based
Conditions: number of replicates 2
Outline: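 Live cells carried four stains from seeding: Hoechst33342, BioTracker Green Microtubule Cytoskeleton Dye, MitoTracker Red and Annexin V Alexa Fluor 680. They were imaged on a CQ1 microscope at 37°C and 5% CO2 after compound addition. Using CellPathfinder machine-learning gating, cells were split into Hoechst high-intensity objects or normal cells, normal cells into healthy, pyknosed or fragmented nuclei, and pyknosed cells into mitotic or apoptotic; tubulin, mitochondrial-mass and membrane-permeability phenotypes are per cents of healthy-nucleus cells.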

[1] = 12 h, 10 µM, compound concentration 10 uM
[2] = 24 h, 10 µM, compound concentration 10 uM
[3] = 48 h, 10 µM, compound concentration 10 uM
[4] = 12 h, 1 µM, compound concentration 1 uM
[5] = 24 h, 1 µM, compound concentration 1 uM
[6] = 48 h, 1 µM, compound concentration 1 uM

Structure (SMILES): CCOC(=O)Nc1cc(-c2ccc(C)c(NS(C)(=O)=O)c2)nn2c(C)nnc12
- Population Apoptotic (%) [1]: 56% and 50% and 58% and 35%
- Population Fragmented Nuclei (%) [1]: 24% [middle of 4 runs]
- Population Healthy Nuclei (%) [1]: 74% and 67% and 65% and 60%
- Population Hoechst High Intensity Objects (%) [1]: 0%
- Population Mitochondria Different-Phenotype (%) [1]: 4% and 3% and 1%
- Population Mitotic Cells (%) [1]: 43% and 50% and 41% and 64%
- Population Normal (%) [1]: 99% and 100%
- Population Pyknosed Nuclei (%) [1]: 13% and 8%
- Population Tubulin-Different-Phenotype (%) [1]: 52% and 63% and 54% and 62%
- Total Cell Count [1]: 238 and 256 and 323 and 254
- Population Apoptotic (%) [2]: 52% and 69% and 65% and 42%
- Population Fragmented Nuclei (%) [2]: 33% and 20% and 21% and 34%
- Population Healthy Nuclei (%) [2]: 58% and 68% and 66% and 56%
- Population Hoechst High Intensity Objects (%) [2]: 0%
- Population Membrane Permeable-Phenotype (%) [2]: 11% and 5% and 12%
- Population Mitochondria Different-Phenotype (%) [2]: 7% and 4% and 2%
- Population Mitotic Cells (%) [2]: 47% and 30% and 34% and 57%
- Population Normal (%) [2]: 100%
- Population Pyknosed Nuclei (%) [2]: 7% and 11% and 8%
- Population Tubulin-Different-Phenotype (%) [2]: 57% and 33% and 29% and 43%
- Total Cell Count [2]: 314 and 289 and 319 and 299
- Population Apoptotic (%) [3]: 80% and 97% and 72%
- Population Fragmented Nuclei (%) [3]: 16% and 27% and 31%
- Population Healthy Nuclei (%) [3]: 71% and 60% and 67% and 52%
- Population Hoechst High Intensity Objects (%) [3]: 0%
- Population Membrane Permeable-Phenotype (%) [3]: 10% [middle of 4 runs]
- Population Mitochondria Different-Phenotype (%) [3]: 1% and 9% and 3% and 8%
- Population Normal (%) [3]: 100%
- Population Pyknosed Nuclei (%) [3]: 12% and 16%
- Population Tubulin-Different-Phenotype (%) [3]: 24% and 48% and 26% and 34%
- Total Cell Count [3]: 248 and 265 and 292 and 250

Structure (SMILES): O=C1NC(=O)C(c2ccccc2[N+](=O)[O-])=C1Nc1ccc(O)c(Cl)c1
- Population Fragmented Nuclei (%) [4]: 10% and 18%
- Population Healthy Nuclei (%) [4]: 77% and 65%
- Population Hoechst High Intensity Objects (%) [4]: 0%
- Population Membrane Permeable-Phenotype (%) [4]: 3% and 7%
- Population Mitochondria Different-Phenotype (%) [4]: 1% and 0%
- Population Mitotic Cells (%) [4]: 87% and 53%
- Population Normal (%) [4]: 100% and 99%
- Population Pyknosed Nuclei (%) [4]: 11% and 16%
- Population Tubulin-Different-Phenotype (%) [4]: 4% and 9%
- Population Apoptotic (%) [1]: 46% and 47%
- Population Fragmented Nuclei (%) [1]: 8% and 12%
- Population Healthy Nuclei (%) [1]: 82% and 80%
- Population Hoechst High Intensity Objects (%) [1]: 0%
- Population Membrane Permeable-Phenotype (%) [1]: 1% and 2%
- Population Mitochondria Different-Phenotype (%) [1]: 0% and 1%
- Population Mitotic Cells (%) [1]: 53% and 52%
- Population Normal (%) [1]: 100%
- Population Pyknosed Nuclei (%) [1]: 9% and 7%
- Population Tubulin-Different-Phenotype (%) [1]: 6% and 5%
- Population Apoptotic (%) [5]: 45% and 57%
- Population Fragmented Nuclei (%) [5]: 10% and 17%
- Population Healthy Nuclei (%) [5]: 84% and 74%
- Population Hoechst High Intensity Objects (%) [5]: 0%
- Population Membrane Permeable-Phenotype (%) [5]: 2% and 4%
- Population Mitochondria Different-Phenotype (%) [5]: 0% and 1%
- Population Mitotic Cells (%) [5]: 54% and 42%
- Population Normal (%) [5]: 100%
- Population Pyknosed Nuclei (%) [5]: 5% and 8%
- Population Tubulin-Different-Phenotype (%) [5]: 5% and 7%
- Population Apoptotic (%) [2]: 40% and 37%
- Population Fragmented Nuclei (%) [2]: 12% and 11%
- Population Healthy Nuclei (%) [2]: 81% and 84%
- Population Hoechst High Intensity Objects (%) [2]: 0%
- Population Membrane Permeable-Phenotype (%) [2]: 2% and 3%
- Population Mitochondria Different-Phenotype (%) [2]: 0% and 1%
- Population Mitotic Cells (%) [2]: 60% and 62%
- Population Normal (%) [2]: 100%
- Population Pyknosed Nuclei (%) [2]: 6% and 3%
- Population Tubulin-Different-Phenotype (%) [2]: 7% and 2%
- Population Apoptotic (%) [6]: 35% and 46%
- Population Fragmented Nuclei (%) [6]: 12% and 19%
- Population Healthy Nuclei (%) [6]: 81% and 73%
- Population Hoechst High Intensity Objects (%) [6]: 0%
- Population Membrane Permeable-Phenotype (%) [6]: 1% and 2%
- Population Mitochondria Different-Phenotype (%) [6]: 0%
- Population Mitotic Cells (%) [6]: 64% and 53%
- Population Normal (%) [6]: 100%
- Population Pyknosed Nuclei (%) [6]: 6%
- Population Tubulin-Different-Phenotype (%) [6]: 3% and 2%
- Population Apoptotic (%) [3]: 33% and 75%
- Population Fragmented Nuclei (%) [3]: 6% and 11%
- Population Healthy Nuclei (%) [3]: 91% and 84%
- Population Hoechst High Intensity Objects (%) [3]: 0%
- Population Membrane Permeable-Phenotype (%) [3]: 3% and 0%
- Population Mitochondria Different-Phenotype (%) [3]: 0%
- Population Mitotic Cells (%) [3]: 66% and 25%
- Population Normal (%) [3]: 100%
- Population Pyknosed Nuclei (%) [3]: 1% and 3%
- Population Tubulin-Different-Phenotype (%) [3]: 7% and 1%

Structure (SMILES): CC(C)N1CCN(Cc2cnc(-c3cc(-c4cccc5[nH]ccc45)cc4[nH]ncc34)o2)CC1 [NEMIRALISIB]
- Population Apoptotic (%) [4]: 48% and 43%
- Population Fragmented Nuclei (%) [4]: 10%
- Population Healthy Nuclei (%) [4]: 72% and 64%
- Population Hoechst High Intensity Objects (%) [4]: 0%
- Population Membrane Permeable-Phenotype (%) [4]: 6% and 3%
- Population Mitochondria Different-Phenotype (%) [4]: 2% and 0%
- Population Mitotic Cells (%) [4]: 51% and 56%
- Population Normal (%) [4]: 100% and 99%
- Population Pyknosed Nuclei (%) [4]: 16% and 24%
- Population Tubulin-Different-Phenotype (%) [4]: 19% and 9%
- Total Cell Count [4]: 206 and 286
- Population Apoptotic (%) [1]: 32% and 38%
- Population Fragmented Nuclei (%) [1]: 7% and 15%
- Population Healthy Nuclei (%) [1]: 63% and 69%
- Population Hoechst High Intensity Objects (%) [1]: 0% and 2%
- Population Membrane Permeable-Phenotype (%) [1]: 7%
- Population Mitochondria Different-Phenotype (%) [1]: 6% and 12%
- Population Mitotic Cells (%) [1]: 67% and 61%
- Population Normal (%) [1]: 100% and 97%
- Population Pyknosed Nuclei (%) [1]: 28% and 15%
- Population Tubulin-Different-Phenotype (%) [1]: 58% and 61%
- Total Cell Count [1]: 207 and 263
- Population Apoptotic (%) [5]: 50% and 62%
- Population Fragmented Nuclei (%) [5]: 8% and 10%
- Population Healthy Nuclei (%) [5]: 70%
- Population Hoechst High Intensity Objects (%) [5]: 0%
- Population Membrane Permeable-Phenotype (%) [5]: 7%
- Population Mitochondria Different-Phenotype (%) [5]: 2% and 1%
- Population Mitotic Cells (%) [5]: 50% and 37%
- Population Normal (%) [5]: 100%
- Population Pyknosed Nuclei (%) [5]: 20% and 19%
- Population Tubulin-Different-Phenotype (%) [5]: 25% and 11%
- Total Cell Count [5]: 201 and 273
- Population Apoptotic (%) [2]: 52% and 71%
- Population Fragmented Nuclei (%) [2]: 5% and 15%
- Population Healthy Nuclei (%) [2]: 72% and 68%
- Population Hoechst High Intensity Objects (%) [2]: 3% and 5%
- Population Membrane Permeable-Phenotype (%) [2]: 7% and 3%
- Population Mitochondria Different-Phenotype (%) [2]: 17% and 22%
- Population Mitotic Cells (%) [2]: 47% and 28%
- Population Normal (%) [2]: 96% and 95%
- Population Pyknosed Nuclei (%) [2]: 22% and 15%
- Population Tubulin-Different-Phenotype (%) [2]: 64% and 58%
- Total Cell Count [2]: 175 and 240
- Population Apoptotic (%) [6]: 54% and 64%
- Population Fragmented Nuclei (%) [6]: 11% and 12%
- Population Healthy Nuclei (%) [6]: 73% and 67%
- Population Hoechst High Intensity Objects (%) [6]: 0%
- Population Membrane Permeable-Phenotype (%) [6]: 9% and 3%
- Population Mitochondria Different-Phenotype (%) [6]: 3% and 0%
- Population Mitotic Cells (%) [6]: 45% and 35%
- Population Normal (%) [6]: 100%
- Population Pyknosed Nuclei (%) [6]: 15% and 19%
- Population Tubulin-Different-Phenotype (%) [6]: 15% and 7%
- Total Cell Count [6]: 214 and 290
- Population Apoptotic (%) [3]: 84% and 61%
- Population Fragmented Nuclei (%) [3]: 10% and 15%
- Population Healthy Nuclei (%) [3]: 69% and 68%
- Population Hoechst High Intensity Objects (%) [3]: 7% and 5%
- Population Membrane Permeable-Phenotype (%) [3]: 6% and 4%
- Population Mitochondria Different-Phenotype (%) [3]: 11% and 14%
- Population Mitotic Cells (%) [3]: 15% and 38%
- Population Normal (%) [3]: 92% and 94%
- Population Pyknosed Nuclei (%) [3]: 19% and 16%
- Population Tubulin-Different-Phenotype (%) [3]: 34% and 40%
- Total Cell Count [3]: 178 and 231

Structure (SMILES): CC(=O)O[C@H]1C(=O)[C@@]2(C)[C@H]([C@H](OC(=O)c3ccccc3)[C@]3(O)C[C@H](OC(=O)[C@H](O)[C@@H](NC(=O)c4ccccc4)c4ccccc4)C(C)=C1C3(C)C)[C@]1(OC(C)=O)CO[C@@H]1C[C@@H]2O [PACLITAXEL]
- Population Apoptotic (%) [1]: 50% and 51% and 43% and 57%
- Population Fragmented Nuclei (%) [1]: 18% and 14% and 8% and 16%
- Population Healthy Nuclei (%) [1]: 60% and 57% and 66%
- Population Hoechst High Intensity Objects (%) [1]: 0%
- Population Membrane Permeable-Phenotype (%) [1]: 2% and 1%
- Population Mitochondria Different-Phenotype (%) [1]: 4% and 1% and 2% and 7%
- Population Mitotic Cells (%) [1]: 50% and 48% and 56% and 42%
- Population Normal (%) [1]: 100% and 99%
- Population Pyknosed Nuclei (%) [1]: 21% and 28% and 24% and 17%
- Population Tubulin-Different-Phenotype (%) [1]: 14% and 15% and 13%
- Population Apoptotic (%) [2]: 68% and 71% and 75% and 53%
- Population Fragmented Nuclei (%) [2]: 14% and 11% and 18%
- Population Healthy Nuclei (%) [2]: 61% and 56% and 63%
- Population Hoechst High Intensity Objects (%) [2]: 0%
- Population Membrane Permeable-Phenotype (%) [2]: 0% and 2% and 1%
- Population Mitochondria Different-Phenotype (%) [2]: 4% and 10% and 7% and 8%
- Population Mitotic Cells (%) [2]: 31% and 28% and 24% and 46%
- Population Normal (%) [2]: 100% and 99%
- Population Pyknosed Nuclei (%) [2]: 23% and 28% and 25% and 19%
- Population Apoptotic (%) [3]: 92% and 82% and 86% and 71%
- Population Fragmented Nuclei (%) [3]: 23% and 16% and 19% and 22%
- Population Healthy Nuclei (%) [3]: 60% and 62% and 63%
- Population Hoechst High Intensity Objects (%) [3]: 0%
- Population Membrane Permeable-Phenotype (%) [3]: 1% and 7% and 3%
- Population Mitochondria Different-Phenotype (%) [3]: 6% and 9% and 7%
- Population Normal (%) [3]: 100% and 99%
- Population Pyknosed Nuclei (%) [3]: 15% and 20% and 16%
- Population Tubulin-Different-Phenotype (%) [3]: 14% and 19% and 11% and 10%

Source: ChEMBL document CHEMBL5303300, “EUbOPEN Chemogenomics Library - Multiplex” (2023)
